{"data": "Results gathered from unrelated publications", "rep main protease": "Replicase polyprotein 1ab, main protease (rep, Severe acute respiratory syndrome coronavirus 2, UniProt P0DTD1)"}
{"SMILES": "CCN(C[C@H]1O[C@@H](n2cnc3c(N)ncnc32)[C@H](O)[C@@H]1O)S(=O)(=O)c1ccc(OC)c(C#N)c1", "target": "Replicase polyprotein 1ab, methyltransferase (rep, Severe acute respiratory syndrome coronavirus 2, UniProt P0DTD1)", "read-out": "enzyme activity", "mode": "inhibitor", "concentration": "5 µM", "quantity": "remaining activity", "value": "0.1%"}
{"SMILES": "CC(C)[C@H](NC(=O)OC(C)(C)C)C(=O)N1C[C@@H]2CCC[C@@H]2[C@H]1C(=O)N[C@H](C=O)C[C@@H]1CCNC1=O", "target": "rep main protease", "read-out": "thermal stability", "concentration": "40 µM", "quantity": "ΔTm", "value": "11 °C"}
{"SMILES": "C=C1CC[C@@H]2[C@](C)(CO)[C@H](O)CC[C@@]2(C)[C@@H]1C/C=C1/C(=O)OC[C@H]1O", "target": "rep main protease", "read-out": "enzyme activity", "mode": "inhibitor", "concentration": "20 µM", "quantity": "remaining activity", "value": "96%"}
{"SMILES": "CC(C)C[C@H](NC(=O)OCc1ccccc1)C(=O)N[C@@H](CC(C)C)C(=O)N[C@@H](CC1CCNC1=O)C(=O)C(=O)NC1CC1 (some centres unmarked)", "target": "rep main protease", "read-out": "enzyme activity", "mode": "inhibitor", "quantity": "kinact/KI", "value": "90500 M⁻¹ s⁻¹"}
{"SMILES": "CC(C)(C)NC(=O)[C@@H]1CN(Cc2cccnc2)CCN1C[C@@H](O)C[C@@H](Cc1ccccc1)C(=O)N[C@H]1c2ccccc2C[C@H]1O", "target": "rep main protease", "read-out": "enzyme activity", "mode": "inhibitor", "technique": "FRET", "concentration": "100 µM", "quantity": "activity vs control", "value": "100%"}
{"SMILES": "Clc1nc2ccccc2cc1/C=N\\c1ccc(Br)nc1", "target": "rep main protease", "read-out": "thermal stability", "concentration": "100 µM", "quantity": "ΔTm", "value": "8 to 12 °C"}
{"SMILES": "CS(=O)(=O)CCNCc1ccc(-c2ccc3ncnc(Nc4ccc(OCc5cccc(F)c5)c(Cl)c4)c3c2)o1", "target": "rep main protease", "read-out": "enzyme activity", "mode": "inhibitor", "technique": "FRET", "concentration": "100 µM", "quantity": "activity vs control", "value": "100%"}
{"SMILES": "Cc1ccc2nc(Cl)c(C=Nc3cc(Br)ccn3)cc2c1", "target": "rep main protease", "read-out": "thermal stability", "concentration": "100 µM", "quantity": "ΔTm", "value": "8 to 12 °C"}
